Measured values taken from ChEMBL document CHEMBL1124745, “Acyclic purine phosphonate analogues as antiviral agents. Synthesis and structure-activity relationships” (J Med Chem, 1990).
Values after ≈ are worked out from the molar mass of the structure shown.

Assays:
[1] = test system: Human alphaherpesvirus 1; assay: Evaluated for the antiviral activity against Herpes simplex virus type 1 (HSV-1) strain BWS by the plaque reduction assay; format: functional; settings: read-out: ID50 (the source's name)
In short: (§1)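 Plaque reduction in Vero cells: about 50 PFU HSV per well adsorbed 1 h with intermittent shaking. Inoculum removed; 10% EMEM with 2-fold drug dilutions added in triplicate, with no-drug virus controls. 48 h at 37 °C, 5% CO2, then Giemsa stain and plaque count. ID50 is the concentration giving 50% plaque reduction versus control.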

[2] = test system: Human alphaherpesvirus 2; assay: Evaluated for the antiviral activity against Herpes simplex virus type 2 (HSV-2) strain G by the plaque reduction assay; format: functional; settings: read-out: ID50 (the source's name); in short: as §1
[3] = test system: Vero; assay: Evaluated for the antiviral activity against Vero cells by proliferation assays (in uninfected cells); format: functional; settings: Chlorocebus sabaeus, read-out: ID50 (the source's name)
In short: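 Cell proliferation assay in uninfected Vero cells; ID50 in µg/mL.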

[4] = test system: guanylate kinase; assay: Evaluated for the kinetic parameter Km, with bovine brain guanylate kinase.; format: ADME, Bos taurus; settings: cattle
[5] = species: Bos taurus; assay: Evaluated for the rate of phosphorylation with bovine brain guanylate kinase; format: ADME; settings: cattle, in vivo
[6] = test system: Human betaherpesvirus 5; assay: Evaluated for the antiviral activity against Human cytomegalovirus (HCMV) with strain AD-169 by the plaque reduction assay; format: functional; settings: read-out: ID50 (the source's name)
In short: (§2)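 HCMV AD169 grown and titered at 37 °C in MRC-5 human embryonic lung diploid cells. Plaque reduction assay in MRC-5 with 2-fold drug dilutions in triplicate and no-drug virus controls. ID50 is the concentration reducing plaques by 50% versus control.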

[7] = test system: Human alphaherpesvirus 1; assay: (§3) Evaluated for the antiviral activity against Herpes simplex virus type 1 (HSV-1).; format: organism-based; settings: read-out: ID50 (the source's name); in short: as §1
[8] = test system: Human immunodeficiency virus 1; assay: Evaluated for the antiretroviral activity against Human immunodeficiency virus type 1; format: functional; settings: read-out: ID50 (the source's name)
In short: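 CEM-F cells infected with about 30 TCID50 of HIV (LAV strain) for 45 min at 37 °C. Compound added at various concentrations, then 8-day incubation. p24 gag protein in culture supernatant measured by enzyme-capture ELISA. ID50 (µg/mL) is the dose inhibiting 50% of virus expression.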

[9] = test system: Human alphaherpesvirus 2; assay: Evaluated for the antiviral activity against Herpes simplex virus type 2 (HSV-2) with strain G by the plaque reduction assay; format: functional; settings: read-out: ID50 (the source's name); in short: as §1
[10] = test system: CCRF-CEM; assay: Evaluated for the anticellular activity against CEM cells by dye-exclusion method; format: functional; settings: Homo sapiens, read-out: ID50 (the source's name)
In short: (§4)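 CEM cells, uninfected; cell count by dye exclusion; ID50 in µg/mL.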

[11] = Evaluated for the second dissociation constant; format: ADME; settings: read-out: pKa2
[12] = Evaluated for the dissociation constant; format: ADME; settings: read-out: pKa2
[13] = Evaluated for the rate of phosphorylation with bovine brain guanylate kinase.; format: ADME, Bos taurus; settings: cattle
[14] = test system: CCRF-CEM; assay: Evaluated for the anticellular activity against CEM cells; format: functional; settings: Homo sapiens, read-out: ID50 (the source's name); in short: as §4
[15] = test system: Human betaherpesvirus 5; assay: Evaluated for the antiviral activity against Human cytomegalovirus (HCMV) strain AD-169 by the plaque reduction assay; format: functional; settings: read-out: ID50 (the source's name); in short: as §2
[16] = test system: Human alphaherpesvirus 1; assay: as §3; format: functional; settings: read-out: ID50 (the source's name); in short: as §1
[17] = test system: Rauscher murine leukemia virus; assay: Evaluated for the antiretroviral activity against Rauscher-murine leukemia virus (R-MuLV); format: functional; settings: read-out: ID50 (the source's name)
In short: (§5)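 Rauscher murine leukemia virus tested by UV-XC plaque assay; ID50 in µg/mL.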

[18] = test system: Rauscher murine leukemia virus; assay: Evaluated for the antiretroviral activity against Rauscher murine leukemia virus (R-MuLV); format: functional; settings: read-out: ID50 (the source's name); in short: as §5

| Compound | IC50 [1] | IC50 [2] | IC50 [3] | Km [4] | IC50 [8] | pKa [12] | also measured |
| --- | --- | --- | --- | --- | --- | --- | --- |
| Nc1ncnc2c1ncn2CCCOCP(=O)(O)O | > 100 µg/mL | > 100 µg/mL | 100 µg/mL (≈ 348 µM) | – | – | – | – |
| CC(COCP(=O)(O)O)n1cnc2c(O)nc(N)nc21 (stereo not drawn) | 2.92 µg/mL (≈ 9.63 µM) | – | 60 µg/mL (≈ 198 µM) | 3.9 mM | 8.4 µg/mL (≈ 27.7 µM) | – | Relative Vmax [5]: 0.073; IC50 [6]: 0.4 µg/mL (≈ 1.32 µM); IC50 [7]: 3 µg/mL (≈ 9.89 µM); IC50 [9]: 3.29 µg/mL (≈ 10.9 µM); IC50 [10]: > 100 µg/mL |
| Cc1cn([C@H]2C[C@H](O)[C@@H](COP(=O)(O)O)O2)c(=O)[nH]c1=O [THYMIDINE MONOPHOSPHATE] | – | – | – | – | – | – | pKa [11]: 6.5 |
| Nc1nc2c(ncn2CCOCP(=O)(O)O)c(=O)[nH]1 [GS-438] | 0.08 µg/mL (≈ 0.277 µM) | 0.69 µg/mL (≈ 2.39 µM) | 5 µg/mL (≈ 17.3 µM) | 2.7 mM | > 10 µg/mL | 6.52 | Relative Vmax [13]: 0.11; IC50 [14]: 10 µg/mL (≈ 34.6 µM); IC50 [15]: 0.04 µg/mL (≈ 0.138 µM); IC50 [16]: 0.1 µg/mL (≈ 0.346 µM); IC50 [17]: 0.001 µg/mL (≈ 0.00346 µM) |
| Nc1nc(O)c2ncn(CCCOCP(=O)(O)O)c2n1 | 65.5 µg/mL (≈ 216 µM) | > 100 µg/mL | 76 µg/mL (≈ 251 µM) | 4.7 mM | 7.8 µg/mL (≈ 25.7 µM) | – | Relative Vmax [13]: 0.0024; IC50 [14]: > 100 µg/mL; IC50 [15]: 6 µg/mL (≈ 19.8 µM); IC50 [7]: 65.5 µg/mL (≈ 216 µM); IC50 [18]: 0.04 µg/mL (≈ 0.132 µM) |
| Nc1nc2c(ncn2COCCO)c(=O)[nH]1 [ACYCLOVIR] | 0.5 µg/mL (≈ 2.22 µM) | 2.4 µg/mL (≈ 10.7 µM) | 100 µg/mL (≈ 444 µM) | – | – | – | IC50 [15]: 38.4 µg/mL (≈ 171 µM) |
| Nc1ncnc2c1ncn2CCOCP(=O)(O)O [ADEFOVIR] | 21 µg/mL (≈ 76.9 µM) | 9.4 µg/mL (≈ 34.4 µM) | > 100 µg/mL | – | 3 µg/mL (≈ 11 µM) | – | IC50 [15]: 0.93 µg/mL (≈ 3.4 µM); IC50 [18]: 0.05 µg/mL (≈ 0.183 µM); IC50 [10]: > 100 µg/mL |
| Nc1nc(O)c2ncn(CCCC(F)(F)P(=O)(O)O)c2n1 | > 100 µg/mL | > 100 µg/mL | 100 µg/mL (≈ 309 µM) | – | – | 5.52 | – |
| Nc1nc(O)c2ncn(CCSCP(=O)(O)O)c2n1 | > 100 µg/mL | > 100 µg/mL | 100 µg/mL (≈ 328 µM) | – | – | 6.59 | – |
| Nc1nc(O)c2ncn(CCCCP(=O)(O)O)c2n1 | > 100 µg/mL | – | 100 µg/mL (≈ 348 µM) | – | – | 7.08 | IC50 [9]: > 100 µg/mL |
| Nc1nc2c(ncn2[C@@H]2O[C@H](COP(=O)(O)O)[C@H](O)[C@@H]2O)c(=O)[nH]1 [E626] | – | – | – | 3.3 mM | – | – | Relative Vmax [13]: 100 |
| Cc1cn([C@H]2C[C@H](N=[N+]=[N-])[C@@H](CO)O2)c(=O)[nH]c1=O [ZIDOVUDINE] | – | – | – | – | 0.05 µg/mL (≈ 0.187 µM) | – | IC50 [18]: 0.001 µg/mL (≈ 0.00374 µM); IC50 [10]: > 50 µg/mL |
| Nc1nc(O)c2ncn(CCCCOCP(=O)(O)O)c2n1 | > 100 µg/mL | > 100 µg/mL | 100 µg/mL (≈ 315 µM) | – | – | – | IC50 [7]: > 145 µg/mL |
| Nc1nc2c(ncn2COCCP(=O)(O)O)c(=O)[nH]1 | > 100 µg/mL | – | 100 µg/mL (≈ 346 µM) | – | – | 6.76 | IC50 [7]: > 145 µg/mL; IC50 [9]: > 100 µg/mL |
| Nc1nc2c(ncn2[C@H]2C[C@H](O)[C@@H](COP(=O)(O)O)O2)c(=O)[nH]1 | – | – | – | 1.2 mM | – | – | Relative Vmax [13]: 14 |
